B1: Osa-1-4 twister ribozyme (parent)
chain: CCGCCUAACACUGCCAAUGCCGGUCCCAAGCCCGGAUAAAAGUGGAGGGGGCGG

Variants of: B1
Experiment: self-cleavage, relative activity (ratio to wild type); higher = more cleavage; co-transcriptional
In short: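 A DNA template for a 54-nucleotide Oryza sativa twister ribozyme was synthesised with 97 % wild-type base and 1 % of each other base at the 48 positions downstream of the cleavage site. It was transcribed in vitro for 2 h at 37 °C, allowing co-transcriptional self-cleavage, then reverse-transcribed with a template-switching oligonucleotide, PCR-amplified and deep-sequenced. Cleavage status was scored from reads with or without upstream sequence. Relative activity is fraction cleaved normalised to wild type.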
C9U U18C showed a self-cleavage of 0.53. In the case of C9U U18G, the self-cleavage is reported as 0.57. In the case of C9U U24A, the self-cleavage is reported as 0.06. Work on C9U U24C yielded a self-cleavage of 0.06. Work on C9U U24G yielded a self-cleavage of 0.01. C9U U37A showed a self-cleavage of 0.4. For C9U U37C, the self-cleavage was 0.82. C9U U37G showed a self-cleavage of 0.85. C9U U43A showed a self-cleavage of 0.68. Work on C9U U43C yielded a self-cleavage of 0.16. In the case of C9U U43G, the self-cleavage is reported as 0.4. A10C showed a self-cleavage of 0.12. A10C A7C gave a self-cleavage of 0.04. Variant A10C A7G has a self-cleavage of 0.06. A10C A7U gave a self-cleavage of 0.06. A10C A8C showed a self-cleavage of 0.15. With A10C A8G the self-cleavage was 0.06. In the case of A10C A8U, the self-cleavage is reported as 0.04. With A10C A16C the self-cleavage was 0.09. For A10C A16G, the self-cleavage was 0.14. Variant A10C A16U has a self-cleavage of 0.08. Work on A10C A17C yielded a self-cleavage of 0.03. Work on A10C A17G yielded a self-cleavage of 0.1. With A10C A17U the self-cleavage was 0.08. In the case of A10C A28C, the self-cleavage is reported as 0.08. In the case of A10C A28G, the self-cleavage is reported as 0.03. For A10C A28U, the self-cleavage was 0.05. Variant A10C A29C has a self-cleavage of 0.02. A10C A29G showed a self-cleavage of 0.03. Work on A10C A29U yielded a self-cleavage of 0.02. With A10C A36C the self-cleavage was 0.03. In the case of A10C A36G, the self-cleavage is reported as 0.11. With A10C A36U the self-cleavage was 0.09. A10C A38C showed a self-cleavage of 0.07. A10C A38G gave a self-cleavage of 0.08. A10C A38U showed a self-cleavage of 0.08. For A10C A39C, the self-cleavage was 0.05. Variant A10C A39G has a self-cleavage of 0.06. In the case of A10C A39U, the self-cleavage is reported as 0.05. A10C A40C gave a self-cleavage of 0.03. In the case of A10C A40G, the self-cleavage is reported as 0.04. For A10C A40U, the self-cleavage was 0.03. Variant A10C A41C has a self-cleavage of 0.05. Work on A10C A41G yielded a self-cleavage of 0.11. For A10C A41U, the self-cleavage was 0.06. A10C A46C gave a self-cleavage of 0.02. In the case of A10C A46G, the self-cleavage is reported as 0.03. A10C A46U showed a self-cleavage of 0.02. In the case of A10C C9A, the self-cleavage is reported as 0.43. A10C C9G showed a self-cleavage of 0.07. Variant A10C C9U has a self-cleavage of 0.06. A10C C11A showed a self-cleavage of 0.1. With A10C C11G the self-cleavage was 0.04. A10C C11U showed a self-cleavage of 0.51. For A10C C14A, the self-cleavage was 0.02. A10C C14G gave a self-cleavage of 0.04. Variant A10C C14U has a self-cleavage of 0.03. For A10C C15A, the self-cleavage was 0.08. A10C C15G showed a self-cleavage of 0.04. Variant A10C C15U has a self-cleavage of 0.04. In the case of A10C C20A, the self-cleavage is reported as 0.08. A10C C20G showed a self-cleavage of 0.03. For A10C C20U, the self-cleavage was 0.08. A10C C21A gave a self-cleavage of 0.04. A10C C21G gave a self-cleavage of 0.01. In the case of A10C C21U, the self-cleavage is reported as 0.06. Variant A10C C25A has a self-cleavage of 0.03. A10C C25G gave a self-cleavage of 0.01. Work on A10C C25U yielded a self-cleavage of 0.04. Work on A10C C26A yielded a self-cleavage of 0.03. A10C C26G showed a self-cleavage of 0.03. In the case of A10C C26U, the self-cleavage is reported as 0.03. With A10C C27A the self-cleavage was 0.06. A10C C27G showed a self-cleavage of 0.02. A10C C27U showed a self-cleavage of 0.02. Work on A10C C31A yielded a self-cleavage of 0.02. With A10C C31G the self-cleavage was 0.03. A10C C31U gave a self-cleavage of 0.03. A10C C32A showed a self-cleavage of 0.02. Variant A10C C32G has a self-cleavage of 0.02. Variant A10C C32U has a self-cleavage of 0.02. In the case of A10C C33A, the self-cleavage is reported as 0.03. With A10C C33G the self-cleavage was 0.02. With A10C C33U the self-cleavage was 0.04. Variant A10C C52A has a self-cleavage of 0.06. A10C C52G gave a self-cleavage of 0.11. With A10C C52U the self-cleavage was 0.11. With A10C G13A the self-cleavage was 0.02. A10C G13C showed a self-cleavage of 0.02. A10C G13U gave a self-cleavage of 0.03. A10C G19A gave a self-cleavage of 0.04. With A10C G19C the self-cleavage was 0.02. For A10C G19U, the self-cleavage was 0.03. Work on A10C G22A yielded a self-cleavage of 0.05. For A10C G22C, the self-cleavage was 0.02. A10C G22U gave a self-cleavage of 0.03. Work on A10C G23A yielded a self-cleavage of 0.03. A10C G23C gave a self-cleavage of 0.01. Work on A10C G23U yielded a self-cleavage of 0.02. For A10C G30A, the self-cleavage was 0.01. A10C G30C gave a self-cleavage of 0.01. With A10C G30U the self-cleavage was 0.01. Work on A10C G34A yielded a self-cleavage of 0.04. With A10C G34C the self-cleavage was 0.03. A10C G34U gave a self-cleavage of 0.05. In the case of A10C G35A, the self-cleavage is reported as 0.07. A10C G35C gave a self-cleavage of 0.03. A10C G35U showed a self-cleavage of 0.04. Variant A10C G42A has a self-cleavage of 0.03. For A10C G42C, the self-cleavage was 0.02. Work on A10C G42U yielded a self-cleavage of 0.01. Variant A10C G44A has a self-cleavage of 0.06. A10C G44C gave a self-cleavage of 0.16. A10C G44U showed a self-cleavage of 0.22. In the case of A10C G45A, the self-cleavage is reported as 0.02. Variant A10C G45C has a self-cleavage of 0.02. A10C G45U gave a self-cleavage of 0.02. Variant A10C G47A has a self-cleavage of 0.02. A10C G47C gave a self-cleavage of 0.02. A10C G47U showed a self-cleavage of 0.03. A10C G48A gave a self-cleavage of 0.02. In the case of A10C G48C, the self-cleavage is reported as 0.02. A10C G48U gave a self-cleavage of 0.02. Variant A10C G49A has a self-cleavage of 0.02. A10C G49C gave a self-cleavage of 0.02. For A10C G49U, the self-cleavage was 0.02. A10C G50A gave a self-cleavage of 0.11. Work on A10C G50C yielded a self-cleavage of 0.04. With A10C G50U the self-cleavage was 0.04. Work on A10C G51A yielded a self-cleavage of 0.06. Variant A10C G51C has a self-cleavage of 0.02. A10C G51U gave a self-cleavage of 0.04. With A10C G53A the self-cleavage was 0.11. With A10C G53C the self-cleavage was 0.02. A10C G53U gave a self-cleavage of 0.06. A10C G54A gave a self-cleavage of 0.17. For A10C G54C, the self-cleavage was 0.14. A10C G54U gave a self-cleavage of 0.3. A10C U12A showed a self-cleavage of 0.03. Variant A10C U12C has a self-cleavage of 0.06. A10C U12G showed a self-cleavage of 0.04. A10C U18A gave a self-cleavage of 0.08. In the case of A10C U18C, the self-cleavage is reported as 0.07. In the case of A10C U18G, the self-cleavage is reported as 0.24. For A10C U24A, the self-cleavage was 0.02. A10C U24C gave a self-cleavage of 0.04. For A10C U24G, the self-cleavage was 0.02. With A10C U37A the self-cleavage was 0.11. Variant A10C U37C has a self-cleavage of 0.09. A10C U37G showed a self-cleavage of 0.11. Work on A10C U43A yielded a self-cleavage of 0.39. A10C U43C gave a self-cleavage of 0.05. A10C U43G showed a self-cleavage of 0.64. Variant A10G has a self-cleavage of 0.91. In the case of A10G A7C, the self-cleavage is reported as 0.06. For A10G A7G, the self-cleavage was 0.39. A10G A7U gave a self-cleavage of 0.09. With A10G A8C the self-cleavage was 0.13. In the case of A10G A8G, the self-cleavage is reported as 0.49. In the case of A10G A8U, the self-cleavage is reported as 0.12. A10G A16C showed a self-cleavage of 0.27. A10G A16G gave a self-cleavage of 0.89. Variant A10G A16U has a self-cleavage of 0.61. For A10G A17C, the self-cleavage was 0.44. A10G A17G showed a self-cleavage of 0.64. For A10G A17U, the self-cleavage was 0.85. Work on A10G A28C yielded a self-cleavage of 0.63.
